# Laboratory results from ChEMBL document CHEMBL1127521, “CCK-A-selective tetrapeptides containing lys(N epsilon)-amide residues: favorable in vivo and in vitro effects of N-methylation at the aspartyl residue” (J Med Chem, 1994).
# Square brackets hold non-standard residues; d marks the D form. Peptide text beside a SMILES is read from it. * marks the point of attachment. ξ: configuration not given here. Acryloyl(3-(3-pyridyl),E) = O=C(/C=C/c1cccnc1)*; NMeF = CN[C@@H](Cc1ccccc1)C(=O)O; ξW = NC(Cc1c[nH]c2ccccc12)C(=O)O; NMeD = CN[C@@H](CC(=O)O)C(=O)O; X1 = O=C(/C=C/c1ccc(O)cc1)*; X2 = O=C(/C=C/c1cccs1)*; Boc = CC(C)(C)OC(=O)*
# Tests used:
# [1] = target: Cholecystokinin B receptor (Cavia porcellus); assay: In vitro binding for inhibition of [125I]- Bolton-Hunter-CCK-8 binding in guinea pig cortex
# Rattus norvegicus = assay: Compound was evaluated for Appetite suppression, based on intake of liquid diet by food-deprived rats for 1 h following intraperitoneal injection; format: functional; settings: ip
# How it was run: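 Rats are food-deprived, dosed intraperitoneally, and their liquid diet intake over the following 1 h is measured as the appetite suppression read-out.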
# [2] = target: Cholecystokinin A receptor (Cavia porcellus); assay: In vitro inhibition of [125I]CCK-8 binding to guinea pig pancreas
# [3] = target: T1, Cholecystokinin receptor type A (Cavia porcellus) (UniProt Q63931); assay: Percent maximal stimulation of phosphatidylinositol hydrolysis in guinea pig pancreatic acini (CCK-A receptors) relative to CCK-8; format: functional
# T1 sequence (whole entry): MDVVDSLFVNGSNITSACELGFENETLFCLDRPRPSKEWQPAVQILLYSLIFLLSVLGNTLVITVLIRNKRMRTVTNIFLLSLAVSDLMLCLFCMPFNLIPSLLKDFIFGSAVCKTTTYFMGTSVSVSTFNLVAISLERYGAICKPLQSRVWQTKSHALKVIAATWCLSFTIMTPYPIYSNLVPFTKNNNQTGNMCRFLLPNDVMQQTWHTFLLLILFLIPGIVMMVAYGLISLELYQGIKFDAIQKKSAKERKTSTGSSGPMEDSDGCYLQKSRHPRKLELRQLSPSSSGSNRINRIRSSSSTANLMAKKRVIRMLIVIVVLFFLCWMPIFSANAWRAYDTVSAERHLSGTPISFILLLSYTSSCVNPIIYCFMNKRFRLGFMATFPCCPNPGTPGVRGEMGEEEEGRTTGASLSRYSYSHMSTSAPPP
# How it was run: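 Functional CCK-A assay in guinea pig pancreatic acini. Phosphatidylinositol hydrolysis is measured and expressed as percent of the maximal stimulation produced by CCK-8.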
SMILES,ED50 (Rattus norvegicus),Hydrolysis [3],also measured
"CN(C(=O)[C@H](CC(=O)O)NC(=O)[C@H](CCCCNC(=O)/C=C/c1cccnc1)NC(=O)[C@H](Cc1c[nH]c2ccccc12)NC(=O)OC(C)(C)C)[C@@H](Cc1ccccc1)C(N)=O (Boc-WK(Acryloyl(3-(3-pyridyl),E))D[NMeF]-NH2) [listing 1 of 2 here]",,,IC50 [1]: 128 nM
"CN(C(=O)[C@H](CC(=O)O)NC(=O)[C@H](CCCCNC(=O)/C=C/c1cccnc1)NC(=O)[C@H](Cc1c[nH]c2ccccc12)NC(=O)OC(C)(C)C)[C@@H](Cc1ccccc1)C(N)=O (Boc-WK(Acryloyl(3-(3-pyridyl),E))D[NMeF]-NH2) [listing 2 of 2 here]",2.52 µmol/kg,,
"CN(C(=O)[C@H](CCCCNC(=O)/C=C/c1cccnc1)NC(=O)[C@H](Cc1c[nH]c2ccccc12)NC(=O)OC(C)(C)C)[C@@H](CC(=O)O)C(=O)N[C@@H](Cc1ccccc1)C(N)=O (Boc-WK(Acryloyl(3-(3-pyridyl),E))[NMeD]F-NH2) [listing 1 of 2 here]",,,IC50 [2]: 41 nM; IC50 [1]: 10400 nM
"CN(C(=O)[C@H](CCCCNC(=O)/C=C/c1cccnc1)NC(=O)[C@H](Cc1c[nH]c2ccccc12)NC(=O)OC(C)(C)C)[C@@H](CC(=O)O)C(=O)N[C@@H](Cc1ccccc1)C(N)=O (Boc-WK(Acryloyl(3-(3-pyridyl),E))[NMeD]F-NH2) [listing 2 of 2 here]",0.036 µmol/kg,,
"CN(C(=O)[C@H](CCCCNC(=O)/C=C/c1cccnc1)NC(=O)[C@H](Cc1c[nH]c2ccccc12)NC(=O)OC(C)(C)C)[C@@H](CC(=O)O)C(=O)N(C)[C@@H](Cc1ccccc1)C(N)=O (Boc-WK(Acryloyl(3-(3-pyridyl),E))[NMeD][NMeF]-NH2) [listing 1 of 2 here]",,,IC50 [2]: 50 nM
"CN(C(=O)[C@H](CCCCNC(=O)/C=C/c1cccnc1)NC(=O)[C@H](Cc1c[nH]c2ccccc12)NC(=O)OC(C)(C)C)[C@@H](CC(=O)O)C(=O)N(C)[C@@H](Cc1ccccc1)C(N)=O (Boc-WK(Acryloyl(3-(3-pyridyl),E))[NMeD][NMeF]-NH2) [listing 2 of 2 here]",0.016 µmol/kg,,
CN(C(=O)[C@H](CC(=O)O)NC(=O)[C@H](CCCCNC(=O)/C=C/c1ccc(O)cc1)NC(=O)[C@H](Cc1c[nH]c2ccccc12)NC(=O)OC(C)(C)C)[C@@H](Cc1ccccc1)C(N)=O (Boc-WK(X1)D[NMeF]-NH2),0.413 µmol/kg,,
CN(C(=O)[C@H](CCCCNC(=O)/C=C/c1ccc(O)cc1)NC(=O)[C@H](Cc1c[nH]c2ccccc12)NC(=O)OC(C)(C)C)[C@@H](CC(=O)O)C(=O)N[C@@H](Cc1ccccc1)C(N)=O (Boc-WK(X1)[NMeD]F-NH2) [listing 1 of 2 here],,,IC50 [2]: 5 nM; IC50 [1]: 5810 nM
CN(C(=O)[C@H](CCCCNC(=O)/C=C/c1ccc(O)cc1)NC(=O)[C@H](Cc1c[nH]c2ccccc12)NC(=O)OC(C)(C)C)[C@@H](CC(=O)O)C(=O)N[C@@H](Cc1ccccc1)C(N)=O (Boc-WK(X1)[NMeD]F-NH2) [listing 2 of 2 here],0.018 µmol/kg,,
CN(C(=O)[C@H](CCCCNC(=O)/C=C/c1ccc(O)cc1)NC(=O)[C@H](Cc1c[nH]c2ccccc12)NC(=O)OC(C)(C)C)[C@@H](CC(=O)O)C(=O)N(C)[C@@H](Cc1ccccc1)C(N)=O (Boc-WK(X1)[NMeD][NMeF]-NH2) [listing 1 of 2 here],,,IC50 [2]: 9 nM; IC50 [1]: 13600 nM
CN(C(=O)[C@H](CCCCNC(=O)/C=C/c1ccc(O)cc1)NC(=O)[C@H](Cc1c[nH]c2ccccc12)NC(=O)OC(C)(C)C)[C@@H](CC(=O)O)C(=O)N(C)[C@@H](Cc1ccccc1)C(N)=O (Boc-WK(X1)[NMeD][NMeF]-NH2) [listing 2 of 2 here],0.062 µmol/kg,,
CN(C(=O)[C@H](CC(=O)O)NC(=O)[C@H](CCCCNC(=O)/C=C/c1cccs1)NC(=O)[C@H](Cc1c[nH]c2ccccc12)NC(=O)OC(C)(C)C)[C@@H](Cc1ccccc1)C(N)=O (Boc-WK(X2)D[NMeF]-NH2) [listing 1 of 2 here],,,IC50 [2]: 18 nM; IC50 [1]: 731 nM
CN(C(=O)[C@H](CC(=O)O)NC(=O)[C@H](CCCCNC(=O)/C=C/c1cccs1)NC(=O)[C@H](Cc1c[nH]c2ccccc12)NC(=O)OC(C)(C)C)[C@@H](Cc1ccccc1)C(N)=O (Boc-WK(X2)D[NMeF]-NH2) [listing 2 of 2 here],1.4 µmol/kg,,
CN(C(=O)[C@H](CCCCNC(=O)/C=C/c1cccs1)NC(=O)[C@H](Cc1c[nH]c2ccccc12)NC(=O)OC(C)(C)C)[C@@H](CC(=O)O)C(=O)N[C@@H](Cc1ccccc1)C(N)=O (Boc-WK(X2)[NMeD]F-NH2) [listing 1 of 2 here],,,IC50 [2]: 35 nM; IC50 [1]: 4577 nM
CN(C(=O)[C@H](CCCCNC(=O)/C=C/c1cccs1)NC(=O)[C@H](Cc1c[nH]c2ccccc12)NC(=O)OC(C)(C)C)[C@@H](CC(=O)O)C(=O)N[C@@H](Cc1ccccc1)C(N)=O (Boc-WK(X2)[NMeD]F-NH2) [listing 2 of 2 here],0.012 µmol/kg,,
CN(C(=O)[C@H](CCCCNC(=O)/C=C/c1cccs1)NC(=O)[C@H](Cc1c[nH]c2ccccc12)NC(=O)OC(C)(C)C)[C@@H](CC(=O)O)C(=O)N(C)[C@@H](Cc1ccccc1)C(N)=O (Boc-WK(X2)[NMeD][NMeF]-NH2) [listing 1 of 2 here],,,IC50 [2]: 32 nM; IC50 [1]: 10900 nM
CN(C(=O)[C@H](CCCCNC(=O)/C=C/c1cccs1)NC(=O)[C@H](Cc1c[nH]c2ccccc12)NC(=O)OC(C)(C)C)[C@@H](CC(=O)O)C(=O)N(C)[C@@H](Cc1ccccc1)C(N)=O (Boc-WK(X2)[NMeD][NMeF]-NH2) [listing 2 of 2 here],0.022 µmol/kg,,
"CN(C(=O)[C@H](CC(=O)O)NC(=O)[C@H](CCCCNC(=O)/C=C/c1cccnc1)NC(=O)C(Cc1c[nH]c2ccccc12)NC(=O)OC(C)(C)C)[C@@H](Cc1ccccc1)C(N)=O (some centres not stated) (Boc-[ξW]K(Acryloyl(3-(3-pyridyl),E))D[NMeF]-NH2)",,88%,
"CN(C(=O)[C@H](CCCCNC(=O)/C=C/c1cccnc1)NC(=O)C(Cc1c[nH]c2ccccc12)NC(=O)OC(C)(C)C)[C@@H](CC(=O)O)C(=O)N[C@@H](Cc1ccccc1)C(N)=O (some centres not stated) (Boc-[ξW]K(Acryloyl(3-(3-pyridyl),E))[NMeD]F-NH2)",,98%,
"CN(C(=O)[C@H](CCCCNC(=O)/C=C/c1cccnc1)NC(=O)C(Cc1c[nH]c2ccccc12)NC(=O)OC(C)(C)C)[C@@H](CC(=O)O)C(=O)N(C)[C@@H](Cc1ccccc1)C(N)=O (some centres not stated) (Boc-[ξW]K(Acryloyl(3-(3-pyridyl),E))[NMeD][NMeF]-NH2)",,94%,
CN(C(=O)[C@H](CC(=O)O)NC(=O)[C@H](CCCCNC(=O)/C=C/c1ccc(O)cc1)NC(=O)C(Cc1c[nH]c2ccccc12)NC(=O)OC(C)(C)C)[C@@H](Cc1ccccc1)C(N)=O (some centres not stated) (Boc-[ξW]K(X1)D[NMeF]-NH2),,76%,
CN(C(=O)[C@H](CCCCNC(=O)/C=C/c1ccc(O)cc1)NC(=O)C(Cc1c[nH]c2ccccc12)NC(=O)OC(C)(C)C)[C@@H](CC(=O)O)C(=O)N[C@@H](Cc1ccccc1)C(N)=O (some centres not stated) (Boc-[ξW]K(X1)[NMeD]F-NH2),,101%,
CN(C(=O)[C@H](CCCCNC(=O)/C=C/c1ccc(O)cc1)NC(=O)C(Cc1c[nH]c2ccccc12)NC(=O)OC(C)(C)C)[C@@H](CC(=O)O)C(=O)N(C)[C@@H](Cc1ccccc1)C(N)=O (some centres not stated) (Boc-[ξW]K(X1)[NMeD][NMeF]-NH2),,91%,
CN(C(=O)[C@H](CC(=O)O)NC(=O)[C@H](CCCCNC(=O)/C=C/c1cccs1)NC(=O)C(Cc1c[nH]c2ccccc12)NC(=O)OC(C)(C)C)[C@@H](Cc1ccccc1)C(N)=O (some centres not stated) (Boc-[ξW]K(X2)D[NMeF]-NH2),,84%,
CN(C(=O)[C@H](CCCCNC(=O)/C=C/c1cccs1)NC(=O)C(Cc1c[nH]c2ccccc12)NC(=O)OC(C)(C)C)[C@@H](CC(=O)O)C(=O)N[C@@H](Cc1ccccc1)C(N)=O (some centres not stated) (Boc-[ξW]K(X2)[NMeD]F-NH2),,95%,
CN(C(=O)[C@H](CCCCNC(=O)/C=C/c1cccs1)NC(=O)C(Cc1c[nH]c2ccccc12)NC(=O)OC(C)(C)C)[C@@H](CC(=O)O)C(=O)N(C)[C@@H](Cc1ccccc1)C(N)=O (some centres not stated) (Boc-[ξW]K(X2)[NMeD][NMeF]-NH2),,93%,
